High-throughput results: PubChem BioAssay, Broad Institute
Only some compounds are listed: those with a hit (about 1.6% of all), similar ones and a draw of the others.
PvdQ acylase = P. aeruginosa PvdQ acylase inhibition. purified PvdQ acylase, fluorescence plate reader. inhibition, % at 10 µM. hit rate 0.063% among 340,000; in the data active = inhibition above about 30%, passing the limit was not always enough;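 also: 0% = vehicle neutral wells and 100% = reference inhibitor wells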
S100A4 inh HTS = blocks human S100A4 binding to myosin IIA peptide | P26447 | S100A4/TAMRA-MyoIIA peptide fluorescence polarization | inhibition, % at 10.7 µM | hit rate 0.14% among 360,000 | AID 652163;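 active = mean inhibition of at least 70% across replicates, with every replicate also reaching that level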
Target sequence (P26447 whole entry, looked up): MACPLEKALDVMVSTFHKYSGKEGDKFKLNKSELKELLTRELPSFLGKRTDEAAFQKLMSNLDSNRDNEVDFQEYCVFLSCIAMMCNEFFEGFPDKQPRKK
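Material: S100A4 monomer protein | Medium: HEPES pH 7.2 with CaCl2, KCl, NaCl, DTT, Triton | Reagent: Labelled myosin peptide probe, 5 nM | Doses: One dose per compound | Times: 5 min incubation before reading | Benchmarks: Neutral control DMSO, positive control TFP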
SR-BI HDL uptake = inhibitors of mouse SR-BI mediated HDL lipid uptake; Q61009; ldlA[mSR-BI] CHO cells, DiI-HDL uptake fluorescence, 3 h; inhibition, % at 12.5 µM; hit rate 0.96% among 320,000; AID 488896;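 active = mean replicate inhibition of at least 70% and a set share of replicates each scoring 70 or more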;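 also: 0% = median of neutral control wells and 100% = median of positive control wells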
RAD54 inh = inhibitors of human RAD54 branch migration; Q92698; RAD54 Holliday junction branch migration, FAM/BHQ fluorescence; inhibition, % at 10.4 µM; hit rate 0.14% among 360,000; AID 602329;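 active = mean normalized replicate activity at least 40 and at least half of replicates scoring 40 or more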;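 also: 0% = median of neutral control wells and 100% = median of positive control wells; inhibitors cause a drop in the FAM fluorescence signal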
SR-BI DiI-HDL act = enhances SR-BI lipid uptake from DiI-HDL; CHO ldlA[mSR-BI] cells, DiI-HDL uptake fluorescence, 3 h; 100 = double the neutral-control signal; activation, % at 12.5 µM; hit rate 0.096% among 320,000;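 active = mean replicate activation of at least 60% and every replicate at or above 60%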;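 also: 0% = median plate neutral-control signal and 100% = twice that signal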
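Assay system: CHO ldlA[mSR-BI] cells, LDL receptor-null, SR-BI overexpressing; medium: Ham's F12 with 0.5% BSA, HEPES 25 mM, pH 7.4; also added: DiI-HDL 10 µg/mL; timing: 3 h uptake period with compound, 37 °C; signal: DiI fluorescence, bottom read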
dFosB activator = mouse delta FosB homodimer activation | P13346 | hit rate 0.99% among 340,000 | AID 493131 | activation, % at 25 µM | purified delta FosB, TAMRA-CDK5 oligo fluorescence polarization; percent of positive-control signal above neutral wells;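 active = mean activation above about 17%, with every replicate also reaching it, limit read from the data, passing the limit was not always enough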
Target sequence (P13346 whole entry, looked up): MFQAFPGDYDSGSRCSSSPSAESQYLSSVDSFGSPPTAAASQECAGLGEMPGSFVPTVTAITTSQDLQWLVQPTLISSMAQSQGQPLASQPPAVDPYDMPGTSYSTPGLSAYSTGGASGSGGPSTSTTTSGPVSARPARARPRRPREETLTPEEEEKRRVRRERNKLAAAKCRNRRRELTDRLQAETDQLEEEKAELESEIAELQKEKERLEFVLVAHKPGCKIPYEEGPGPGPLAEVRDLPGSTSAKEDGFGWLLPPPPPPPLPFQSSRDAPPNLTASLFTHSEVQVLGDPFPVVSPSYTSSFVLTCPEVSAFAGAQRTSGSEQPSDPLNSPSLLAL
The depositor's hits bear a star; / = no result shown; ! = not active in a repeat.

SMILES	PvdQ acylase	S100A4 inh HTS	SR-BI HDL uptake	RAD54 inh	SR-BI DiI-HDL act	dFosB activator
Cc1cc(NC(=O)Nc2cc(C)nn2-c2ccccc2)n(-c2ccccc2)n1	-15	/	84*	-6	-84	-6
COc1ccc(C=NNc2nc3ccccc3s2)cc1	-2	-6	14	-2	-14	5
Cc1ccc(-c2nnn(CC(=O)N(CC3CCCO3)C(C(=O)NC3CCCCC3)c3ccc(F)cc3)n2)o1 (stereo unspecified)	6	/	10	3	-10	25*
O=CN(c1ccccc1)c1ccc2ccccc2c1	79*	-5	-5	/	5	-6
CC(=O)N1[C@H](CO)[C@@H](c2ccccc2)C12CN(C(=O)c1ccccn1)C2	/	2	/	/	/	/
O=C(C[C@@H]1CC[C@@H]2[C@H](COC[C@H](O)CN2Cc2ccccc2F)O1)N1CCc2ccccc2C1	/	1	/	-1	/	/
O=C(Nc1c(C(=O)c2ccccc2)oc2ccccc12)c1cc(-c2ccccc2O)n[nH]1	-12	/	74*	/	-74	2
COc1ccc(C#Cc2ccc([C@@H]3[C@@H](CO)N4CCCCN(S(=O)(=O)c5cn(C)cn5)C[C@@H]34)cc2)cc1	/	4	/	-13	/	/
C#CCOCCOCCOCCNc1nc(N2CCN(C(=O)CCCCCCCCCCNC(=O)[C@H](CCCCN)n3cc(CCCC(=O)O)nn3)CC2)nc(N2CCN(C(=O)CCCCCCCCCCNC(=O)[C@H](CCCN=C(N)N)n3cc(C[C@@H](C)CC)nn3)CC2)n1	-12	/	80*	1	-80	-356
CCC(=O)N1[C@H](CO)[C@@H](c2ccccc2)C12CN(CCC(F)(F)F)C2	/	3	/	/	/	/
C[C@H](CO)N1C[C@H](C)[C@H](CN(C)C(=O)Nc2ccc(C(F)(F)F)cc2)Oc2ccc(NC(=O)c3ccncc3)cc2CC1=O	/	-3	/	-3	/	/
O=C(Nc1ccccc1F)N1CC(=O)N2[C@H](CO)[C@H](c3ccc(-c4ccccc4)cc3)[C@@H]2C1	/	-44	/	/	/	/
Cc1ccc(Cn2c(SCC(=O)NCC3CCCO3)nc3ccsc3c2=O)cc1 (stereo unspecified)	5	10	-60	/	60*	-2
O=C(C[C@H]1C=C[C@@H](NC(=O)C2CCC2)[C@@H](CO)O1)Nc1nccs1	/	-2	/	1	/	/
CCOc1ccccc1NC(=O)Nc1cccc(C(C)=O)c1	-3	/	78*	-2	-78	-1
Cc1cc(C)nc(N(C#N)Cc2cccc([N+](=O)[O-])c2)n1	36*	/	25	/	-25	2
C[C@H](CO)N1C[C@H](C)[C@@H](CN(C)S(=O)(=O)c2ccccc2)Oc2ccc(NC(=O)Cc3ccccc3)cc2CC1=O	/	-15	/	-2	/	/
O=S(=O)(NCC(c1ccc2c(c1)OCO2)N1CCOCC1)c1ccccc1 (stereo unspecified)	-19	0	-347	-7	347*	-7
COCCN=c1scc(-c2ccccc2)n1/N=C/c1c[nH]c2ccccc12	9	-5	83*	/	-83	-1
COc1ccc(NC(=O)NNC(=O)c2cc3ccccc3cc2O)cc1	-13	1	96*	-16	/	15
COc1cc(-c2cc(C(=O)Nc3ccc(S(N)(=O)=O)cc3)c3ccccc3n2)cc(OC)c1OC	-8	-4	/	3	/	11
C[C@@H]1CCCCO[C@@H](CN(C)CC2CC2)[C@@H](C)CN([C@H](C)CO)C(=O)c2cc(NC(=O)Cc3ccccc3)ccc2O1	/	3	/	3	/	/
Cc1cccn2c(=O)c3cc(C(=O)NCc4ccco4)c(=N)n(CCOCCO)c3nc12	-19	/	-2	73*	2	1
COc1ccc(NS(=O)(=O)c2ccc(C)c(C(=O)O)c2)cc1	4	-3	-17	-3	17	0
COc1cc(C(=O)Nc2nnc(C3CC3)s2)ccc1OCc1c(C)noc1C	-8	-3	88*	/	-88	-11
SMILES	PvdQ acylase	S100A4 inh HTS	SR-BI HDL uptake	RAD54 inh	SR-BI DiI-HDL act	dFosB activator
Cc1cccc(C)c1NC(=O)COC(=O)c1ccccc1Nc1ccccc1	-4	/	82*	-1	-82	-8
CCOc1cccc(NC(=O)C2CC(=O)N(C)C(=Nc3ccccc3)S2)c1 (stereo unspecified)	8	/	75*	/	-75	3
C[C@H]1CN([C@@H](C)CO)C(=O)c2cccc(NS(=O)(=O)c3ccc(F)cc3)c2O[C@H]1CN(C)C(=O)Nc1ccc(C(F)(F)F)cc1	/	1	/	3	/	/
C[C@@H]1CN([C@H](C)CO)C(=O)CCCn2nncc2CO[C@@H]1CN(C)S(=O)(=O)c1ccc2ccccc2c1	/	93*!	/	-1	/	/
COc1ccc(-c2cc(=Nc3c(C)n(C)n(-c4ccccc4)c3=O)c3ccccc3o2)cc1	1	0	42	13	-42	-38
C[C@H]1CN([C@@H](C)CO)S(=O)(=O)c2ccc(C#Cc3ccccc3)cc2O[C@H]1CN(C)C	/	-4	/	-3	/	/
C[C@H]1CN([C@@H](C)CO)C(=O)c2cc(NS(=O)(=O)c3ccc(Cl)cc3)ccc2O[C@@H]1CN(C)Cc1ccc2c(c1)OCO2	/	0	/	-2	/	/
COc1cc(OC)nc(NC(=O)NS(=O)(=O)c2ccccc2Cl)n1	-16	-3	/	8	/	-8
Cc1c(/C=N/Nc2nc3ccccc3[nH]2)c2ccccc2n1C	-2	6	37	-5	-37	78*
NCc1cc2c3c(c1)CCCN3CCC2	-3	13	-8	55*	8	40*
Cc1ccc(S(=O)(=O)N2CCC(C(=O)NNC(=O)c3ccccc3O)CC2)cc1	-5	8	81*	-5	-81	2
Cc1c(NC(=O)c2cc(-c3ccc(F)cc3)nc3ccccc23)c(=O)n(-c2ccccc2)n1C	-16	3	86*	/	-86	-10
COC(=O)c1sc2nc3c(cc2c1N)COC(C)(C)C3	-11	/	-170	2	170*	1
COc1cc(-c2nc(-c3ccccc3)c(-c3ccc(F)cc3)[nH]2)cc2c1OCO2	7	/	85*	-7	-85	1
Cc1ccc(CNC(=O)c2ccc(N3CCC4(CC3)CC(c3cccc(Br)c3)=NO4)c(N)c2)cc1	-11	0	85*	1	-85	3
CN(C)c1ccc2c(c1)[C@H]1C[C@H](CC(=O)NCCN3CCCCC3)O[C@@H](CO)[C@H]1O2	/	1	/	53*	/	/
CC(=O)c1c(C)[nH]c(C(=O)OCc2csc(CC(=O)Nc3ccccc3C)n2)c1C	-2	2	73*	-7	-73	-8
C[C@H](CO)N1C[C@H](C)[C@H](CN(C)C(=O)Nc2ccc3c(c2)OCO3)Oc2c(NC(=O)c3cnccn3)cccc2C1=O	/	1	/	-6	/	/
Cc1ccc2c(nc3s/c(=C\c4ccc(-c5ccccc5C(=O)O)o4)c(=O)n32)c1C	-1	85*	-12	2	12	-27
CCOC(=O)C1CCN(C(=O)c2ccc3c(=O)n4nc(Nc5cc(C)ccc5C)sc4nc3c2)CC1	4	0	6	4	-6	15
COc1ccc(NC(=O)c2cc3c(s2)CCC3)cc1S(=O)(=O)N1CCOCC1	-5	/	70*	-2	-70	-12
COc1ccc2[nH]c3c(=O)n(CCN4CCOCC4)cnc3c2c1	1	-3	-7	1	7	-3
COc1cccc(CNc2nc3cc(-c4ccc(C(=O)N5CCN(C)CC5)cc4)sc3c(=O)n2C)c1	/	8	/	18	/	/
